What was measured:
L1210 [1] = assay: Antitumor activity in the mice with intraperitoneal implanted L1210 lymphoid leukemia at the dose of 34.8 and 56.1 mg/kg/day x 5 was determined as mean survival of treated group compared to untreated; 9.5/9; assay type: functional, Mus musculus
In short: (§1)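 C3D2F1/J female mice (C3H/HeJ female × DBA/2J male), groups of six to eight, average weight 25 g. Inoculated ip with 1 × 10^6 L1210 ascites cells taken from DBA/2Ha donor mice bearing 3-5 day old tumors. Compounds were dissolved in 0.154 N NaOH, neutralized with 0.154 N HCl (final 0.9% NaCl), and given ip daily for 5 days from 24 h post-implant. Median survival T/C; ILS = (T/C − 1) × 100; 30-day survivors counted.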

L1210 [2] = assay: Antitumor activity in mice with intraperitoneal implanted L1210 lymphoid leukemia at the dose 9.2 and 14.9 mg/kg/day x 5 was determined as weight change (g/mouse) on 8th day; assay type: functional
In short: (§2)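 C3D2F1/J female mice (C3H/HeJ × DBA/2J), groups of six to eight, average 25 g, inoculated ip with 1 × 10^6 L1210 ascites cells taken from DBA/2Ha donor mice carrying 3-5 day tumors. Compound dissolved in 0.154 N NaOH, then neutralized with 0.154 N HCl to give 0.9% NaCl. Given ip daily for 5 consecutive days starting 24 h after implantation. Body weight change per mouse recorded on day 8.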

L1210 [3] = assay: Antitumor activity in the mice with intraperitoneal implanted L1210 lymphoid leukemia at the dose of 9.2 and 14.9 mg/kg/day x 5 was determined as mean survival of treated group compared to untreated; 9.5/9; assay type: functional, Mus musculus
L1210 [4] = assay: Antitumor activity in mice with intraperitoneal implanted L1210 lymphoid leukemia at the dose 34.8 and 56.1 mg/kg/day x 5 was determined as weight change (g/mouse) on 8th day; assay type: functional; in short: as §2
L1210 [5] = assay: Antitumor activity in the mice with intraperitoneal implanted L1210 lymphoid leukemia at the dose 34.8 and 56.1 mg/kg/day x 5 was determined and number of animals survived on 30 th day were reported; 0/8; assay type: functional, Mus musculus
In short: (§3)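 Female C3D2F1/J mice (C3H/HeJ × DBA/2J), groups of six to eight, average weight 25 g. Each mouse got 1 × 10^6 L1210 ascites cells ip, taken from DBA/2Ha donor mice bearing 3-5 day tumors. Compound was dissolved in 0.154 N NaOH and neutralized with 0.154 N HCl (final 0.9% NaCl). Dosed ip daily ×5, starting 24 h after implant. Recorded body weight change on day 8, survival range, median survival and 30-day survivors. ILS = (T/C − 1) × 100.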

L1210 [6] = assay: Antitumor activity in the mice with intraperitoneal implanted L1210 lymphoid leukemia at the dose 34.8 and 56.1 mg/kg/day x 5 was determined as Survival time in days; Range is 8-9 days; assay type: functional, Mus musculus; in short: as §3
L1210 [7] = assay: Antitumor activity in the mice with intraperitoneal implanted L1210 lymphoid leukemia at the dose 9.2 and 14.9 mg/kg/day x 5 was determined as percentage increase in the life span as compared with control tumor bearers; assay type: functional, Mus musculus; in short: as §1
L1210 [8] = assay: Antitumor activity in the mice with intraperitoneal implanted L1210 lymphoid leukemia at the dose 9.2 and 14.9 mg/kg/day x 5 was determined as Survival time in days; Range is 8-10 days; assay type: functional, Mus musculus; in short: as §1
L1210 [9] = assay: Antitumor activity in the mice with intraperitoneal implanted L1210 lymphoid leukemia at the dose 34.8 and 56.1 mg/kg/day x 5 was determined as percentage increase in the life span as compared with control tumor bearers; assay type: functional, Mus musculus; in short: as §3
L1210 [10] = assay: Antitumor activity in the mice with intraperitoneal implanted L1210 lymphoid leukemia at the dose 9.2 and 14.9 mg/kg/day x 5 was determined and number of animals survived on 30 th day were reported; 0/6; assay type: functional, Mus musculus; in short: as §1

C[C@@H]1C[C@H]2[C@@H]3CCC4=CC(=O)C=C[C@]4(C)[C@@]3(F)[C@@H](O)C[C@]2(C)[C@@]1(O)C(=O)CO.Nc1ccn([C@@H]2O[C@H](CO)[C@@H](O)[C@@H]2O)c(=O)n1
T/C (L1210 [1]): 8.5
Weight change (L1210 [2]): -4.23 g mouse-1
T/C (L1210 [3]): 9.5
Weight change (L1210 [4]): -2.72 g mouse-1
Survivors (L1210 [5]): 0
Survival time (L1210 [6]): 8 days
ILS (L1210 [7]): -14%
Survival time (L1210 [8]): 8 days
ILS (L1210 [9]): -6%
Survivors (L1210 [10]): 0

Source: ChEMBL document CHEMBL1121364, “Nucleoside conjugates as potential antitumor agents. 3. Synthesis and antitumor activity of 1-(beta-D-arabinofuranosyl)cytosine conjugates of corticosteroids” (1980)
